According to ChEMBL document CHEMBL1165950, “Design and synthesis of new potent anticancer pyrazoles with high FLT3 kinase inhibitory selectivity” (Bioorg Med Chem, 2010):

Experiments:
Format in all cases: functional
T47D = experiment: Cytotoxicity against human T47D cells assessed as cell growth at 0.001 uM after 48 hrs by sulforhodamine B assay; details: read-out: Activity
MOLT-4 [1] = experiment: Cytotoxicity against human MOLT4 cells assessed as cell growth at 1 uM after 48 hrs by sulforhodamine B assay; details: MOLT-4, 48 h, read-out: Activity
MOLT-4 [2] = experiment: Cytotoxicity against human MOLT4 cells assessed as cell growth at 0.001 uM after 48 hrs by sulforhodamine B assay; details: MOLT-4, 48 h, read-out: Activity
MDA-MB-435 [3] = experiment: Growth inhibition of human MDA-MB-435 cells after 48 hrs by sulforhodamine B assay; details: MDA-MB-435, 48 h
In short: (§1)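 NCI 60-cell screen, five-dose mode. Cells grown in RPMI 1640 with 5% FBS and 2 mM L-glutamine and plated at 5000-40,000 cells/well according to doubling time. After 24 h preincubation, a Tz plate was TCA-fixed. Five concentrations (10-fold or 1/2 log dilutions) were applied for 48 h at 37 °C. SRB staining read at 515 nm. IC50 taken from [(Ti-Tz)/(C-Tz)]×100 = 50.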

NCI-H522 [4] = experiment: Cytotoxicity against human NCI-H522 cells assessed as cell growth at 0.01 uM after 48 hrs by sulforhodamine B assay; details: NCI-H522, 48 h, read-out: Activity
MCF7 [5] = experiment: Cytotoxicity against human MCF7 cells assessed as cell growth at 10 uM; details: read-out: Activity
In short: (§2)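 NCI-60 screen: cells grown in RPMI 1640 with 5% FBS and 2 mM L-glutamine, plated at 5000–40,000 cells/well according to doubling time, and preincubated 24 h at 37 °C, 5% CO2. The single 10 µM dose (DMSO stock) was added, then incubated 48 h. Cells were TCA-fixed and stained with 0.4% SRB, read at 515 nm, and growth % calculated against time-zero and control plates.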

CAKI-1 [6] = experiment: Cytotoxicity against human Caki1 cells assessed as cell growth at 10 uM; details: read-out: Activity
In short: (§3)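 Single-dose NCI-60 screen at 10 µM. Cells were grown in RPMI 1640 with 5% FBS and 2 mM L-glutamine, then treated for 48 h at 37 °C. Protein was measured by SRB staining with absorbance at 515 nm. Percentage growth was recorded, and inhibition percentage was calculated as 100 minus growth percentage.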

MDA-MB-468 = experiment: Cytotoxicity against human MDA-MB-468 cells assessed as cell growth at 0.001 uM after 48 hrs by sulforhodamine B assay; details: MDA-MB-468, 48 h, read-out: Activity
SNB-19 = experiment: Cytotoxicity against human SNB19 cells assessed as cell growth at 100 nM after 48 hrs by sulforhodamine B assay; details: SNB-19, 48 h, read-out: Activity
OVCAR-5 = experiment: Cytotoxicity against human OVCAR5 cells assessed as cell growth at 10 uM; details: read-out: Activity; in short: as §2
NCI/ADR-RES [7] = experiment: Cytotoxicity against human NCI/ADR-RES cells assessed as cell growth at 10 uM; details: read-out: Activity; in short: as §2
NCI-H322M = experiment: Cytotoxicity against human NCI-H322M cells assessed as cell growth at 1 uM after 48 hrs by sulforhodamine B assay; details: read-out: Activity
NCI-H522 [8] = experiment: Growth inhibition of human NCI-H522 cells after 48 hrs by sulforhodamine B assay; details: NCI-H522, 48 h; in short: as §1
A549 = experiment: Cytotoxicity against human A549 cells assessed as cell growth at 10 uM; details: read-out: Activity; in short: as §3
M14 = experiment: Cytotoxicity against human M14 cells assessed as cell growth at 10 uM; details: read-out: Activity; in short: as §2
CCRF-CEM = experiment: Cytotoxicity against human CCRF-CEM cells assessed as cell growth at 100 nM after 48 hrs by sulforhodamine B assay; details: read-out: Activity
In short: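 NCI-60 five-dose screen. Cells were grown in RPMI 1640 with 5% FBS and 2 mM L-glutamine, plated at 5000–40,000 cells/well and preincubated for 24 h. Time-zero plates were TCA-fixed. DMSO-solubilized drug was added at five concentrations (10-fold or ½-log serial dilutions) for 48 h at 37 °C, 5% CO2. Cells were TCA-fixed, stained with 0.4% SRB and read at 515 nm. Percent growth used time-zero, control and test absorbances.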

MDA-MB-231 = experiment: Cytotoxicity against human MDA-MB-231 cells assessed as cell growth at 10 uM; details: read-out: Activity; in short: as §2
CAKI-1 [9] = experiment: Cytotoxicity against human Caki1 cells assessed as cell growth at 100 nM after 48 hrs by sulforhodamine B assay; details: CAKI-1, 48 h, read-out: Activity
TK-10 [10] = experiment: Cytotoxicity against human TK10 cells assessed as cell growth at 0.01 uM after 48 hrs by sulforhodamine B assay; details: TK-10, 48 h, read-out: Activity
MDA-MB-435 [11] = experiment: Cytotoxicity against human MDA-MB-435 cells assessed as cell growth at 0.001 uM after 48 hrs by sulforhodamine B assay; details: MDA-MB-435, 48 h, read-out: Activity
MCF7 [12] = experiment: Cytotoxicity against human MCF7 cells assessed as cell growth at 0.01 uM after 48 hrs by sulforhodamine B assay; details: MCF7, 48 h, read-out: Activity
TK-10 [13] = experiment: Cytotoxicity against human TK10 cells assessed as cell growth at 0.001 uM after 48 hrs by sulforhodamine B assay; details: TK-10, 48 h, read-out: Activity
HCT-116 = experiment: Cytotoxicity against human HCT116 cells assessed as cell growth at 10 uM; details: read-out: Activity; in short: as §3
NCI/ADR-RES [14] = experiment: Cytotoxicity against human NCI/ADR-RES cells assessed as cell growth at 10 uM after 48 hrs by sulforhodamine B assay; details: read-out: Activity
UACC-62 = experiment: Cytotoxicity against human UACC62 cells assessed as cell growth at 10 uM after 48 hrs by sulforhodamine B assay; details: UACC-62, 48 h, read-out: Activity
OVCAR-8 = experiment: Cytotoxicity against human OVCAR8 cells assessed as cell growth at 0.01 uM after 48 hrs by sulforhodamine B assay; details: OVCAR-8, 48 h, read-out: Activity
UACC-257 = experiment: Cytotoxicity against human UACC257 cells assessed as cell growth at 10 uM; details: read-out: Activity; in short: as §2
MDA-MB-435 [15] = experiment: Cytotoxicity against human MDA-MB-435 cells assessed as cell growth at 1 uM after 48 hrs by sulforhodamine B assay; details: MDA-MB-435, 48 h, read-out: Activity
HOP-92 = experiment: Cytotoxicity against human HOP92 cells assessed as cell growth at 1 uM after 48 hrs by sulforhodamine B assay; details: HOP-92, 48 h, read-out: Activity
SF-295 [16] = experiment: Growth inhibition of human SF295 cells after 48 hrs by sulforhodamine B assay; details: SF-295, 48 h; in short: as §1
SF-268 = experiment: Cytotoxicity against human SF268 cells assessed as cell growth at 0.001 uM after 48 hrs by sulforhodamine B assay; details: SF-268, 48 h, read-out: Activity
SF-295 [17] = experiment: Cytotoxicity against human SF295 cells assessed as cell growth at 10 uM; details: read-out: Activity; in short: as §2
SK-MEL-2 = experiment: Cytotoxicity against human SK-MEL-2 cells assessed as cell growth at 10 uM; details: read-out: Activity; in short: as §2
SW-620 = experiment: Cytotoxicity against human SW620 cells assessed as cell growth at 10 uM; details: read-out: Activity; in short: as §2
[18] = read-out: LC50 (the source's name)

COc1cc(C)cc(-c2nn(CC#N)cc2-c2ccnc(-c3ccc(N(C)C)cc3)c2)c1
growth at 0.001 µM (T47D): 102% | growth at 1 µM (MOLT-4 [1]): 13% | growth at 0.001 µM (MOLT-4 [2]): 102% | GI50 (MDA-MB-435 [3]): 235 nM | TGI (MDA-MB-435 [3]): 613 nM | CC50 (MDA-MB-435 [3]; [18]): > 100000 nM | growth at 0.01 µM (NCI-H522 [4]): 87% | growth at 10 µM (MCF7 [5]): 10.1% | growth at 10 µM (CAKI-1 [6]): 13.9% | growth at 0.001 µM (MDA-MB-468): 96% | growth at 0.1 µM (SNB-19): 35% | growth at 10 µM (OVCAR-5): 55.9% | growth at 10 µM (NCI/ADR-RES [7]): -28% | growth at 1 µM (NCI-H322M): 52% | GI50 (NCI-H522 [8]): 196 nM | TGI (NCI-H522 [8]): 492 nM | CC50 (NCI-H522 [8]; [18]): 3240 nM | growth at 10 µM (A549): 21.1% | growth at 10 µM (M14): -10% | growth at 0.1 µM (CCRF-CEM): 24% | growth at 10 µM (MDA-MB-231): -2.19% | growth at 0.1 µM (CAKI-1 [9]): 14% | growth at 0.01 µM (TK-10 [10]): 119% | growth at 0.001 µM (MDA-MB-435 [11]): 103% | growth at 0.01 µM (MCF7 [12]): 38% | growth at 0.001 µM (TK-10 [13]): 109% | growth at 10 µM (HCT-116): -31.6% | growth at 10 µM (NCI/ADR-RES [14]): -10% | growth at 10 µM (UACC-62): -8% | growth at 0.01 µM (OVCAR-8): 97% | growth at 10 µM (UACC-257): 68.2% | growth at 1 µM (MDA-MB-435 [15]): -7% | growth at 1 µM (HOP-92): 9% | GI50 (SF-295 [16]): 304 nM | TGI (SF-295 [16]): 1910 nM | CC50 (SF-295 [16]; [18]): > 100000 nM | growth at 0.001 µM (SF-268): 103% | growth at 10 µM (SF-295 [17]): -8.52% | growth at 10 µM (SK-MEL-2): 40.8% | growth at 10 µM (SW-620): 21.9%
